From PubChem BioAssay
TRPML3 ag = agonists of human TRPML3 channel; HEK293 TRPML3-YFP, Fluo-8 calcium fluorescence; 100% = the carbachol control signal; AID 1448; 220,000 tested, 0.29% active; Q8TDD5; activation, % at 3 µM;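 active = activation above its plate's cutoff, the mean activation of the plate's test wells plus 3 SD, cut at about 12% in these data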;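 also: 0% = DMSO only wells and 100% = carbachol wells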
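Test system: HEK293 cells stably carrying human TRPML3-YFP; Doses: single dose, 3 µM final nominal compound, 0.3% DMSO final; Schedule: dye loading 1 h 37 °C then 30 min ambient, 125 s read; Technique: Fluo-8 calcium fluorescence; Benchmarks: high control carbachol 87 µM, low control DMSO.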
zfTRPN1 agonist = agonists of zebrafish TRPN1 channel | HEK293 zebrafish TRPN1-YFP, Fluo-8 calcium fluorescence; 100% = response to 87 µM carbachol | activation, % at 3 µM | 220,000 tested, 0.18% active;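 active = activation above its plate's cutoff, the mean activation of test wells on that plate plus 3 SD, cut at about 19% in these data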;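 also: 0% = DMSO alone and 100% = 87 µM carbachol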
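Material: zebrafish TRPN1-YFP in HEK293 cells. Doses: one dose of 3 µM, 0.3% DMSO. Incubation: dye 1 h 37 °C plus 30 min RT. Measured by: intracellular calcium fluorescence with Fluo-8.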
OXTR potentiator = potentiators of human oxytocin receptor; P30559; CHO-OTR cells, Fluo-8 calcium fluorescence, potentiator mode; 0% = oxytocin EC15, 100% = EC100; activation, % at 3 µM; 320,000 tested, 0.061% active;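 active = activation above that plate's cutoff, the mean activation of tested compounds plus 3 SD, cut at about 6.6% in these data, passing the limit was not always enough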;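 also: 100% uses oxytocin at 75 nM as the full agonist control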
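System: human OTR in CHO cells; Also added: sub-maximal oxytocin, roughly EC15; Timing: compound 6 min at room temperature before oxytocin, 100 s read; Technique: Fluo-8 intracellular calcium fluorescence, ex 470-495, em 515-575 nm; Controls: oxytocin EC15 low and EC100 high; Replication: singlicate.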
V1R ag counter = V1a receptor agonism, counter-screen for OXTR agonists | activation, % at 3 µM | 320,000 tested, 0.25% active | P37288 | AID 2797 | CHO-V1R cells, Fluo-8 calcium fluorescence, agonist mode; 0% DMSO, 100% 3 nM vasopressin;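 active = activation above the mean activation of all tested compounds plus 3 SD, per screening run, cut at about 20% in these data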;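 also: signal is peak over basal fluorescence ratio across a 100 second FLIPR read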
Target sequence (P37288 whole entry, looked up): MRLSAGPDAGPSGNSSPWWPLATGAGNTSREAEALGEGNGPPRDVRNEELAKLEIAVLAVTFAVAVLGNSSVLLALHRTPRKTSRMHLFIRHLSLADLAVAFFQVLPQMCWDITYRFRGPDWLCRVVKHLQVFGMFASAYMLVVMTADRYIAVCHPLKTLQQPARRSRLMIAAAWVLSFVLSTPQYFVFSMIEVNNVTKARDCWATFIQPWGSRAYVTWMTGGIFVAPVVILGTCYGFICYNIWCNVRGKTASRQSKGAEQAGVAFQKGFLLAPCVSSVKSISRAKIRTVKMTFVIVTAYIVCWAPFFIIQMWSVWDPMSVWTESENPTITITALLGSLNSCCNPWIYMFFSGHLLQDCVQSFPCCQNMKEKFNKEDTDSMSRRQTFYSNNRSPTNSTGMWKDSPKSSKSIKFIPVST
CRFBP-R2 agonist = agonists of human CRF-binding protein/CRF-R2 receptor complex. 350,000 tested, 0.46% active. activation, % at 13.2 µM. AID 588473. HEK293 CRF-R2/CRF-BP, calcium dye fluorescence (FLIPR); percent of saturating CRF peptide response;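 active = activation of at least 50%, plus an integration ratio under a set limit after plate pattern correction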;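 also: plate controls were neutral control wells without compound for no effect and CRF at EC100 for full effect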
OXTR ag = activates the human oxytocin receptor; P30559; CHO-OTR cells, Fluo-8 calcium fluorescence; normalized: DMSO 0%, oxytocin 100%; activation, % at 3 µM; 320,000 tested, 0.32% active; AID 2435;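 active = activation above the mean of all tested compounds plus 3 SD, cutoff set per screening run, cut at about 20% in these data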;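 also: peak over basal fluorescence ratio from a 100 s FLIPR kinetic read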
* hit, by the source's call; / = no result given. Rows were chosen to be rich in hits. Some 0.85% of all compounds tested hit in one or more screens of this group.

SMILES	TRPML3 ag	zfTRPN1 agonist	OXTR potentiator	V1R ag counter	CRFBP-R2 agonist	OXTR ag
O=C1S/C(=C\c2ccc(N3CCOCC3)o2)C(=O)N1Cc1c(F)cccc1Cl	1	1	-1	4	16	3
CCCn1c(SCC(=O)Nc2ccccc2Cl)nc(O)cc1=O	/	/	/	/	3	/
Cc1cc2nsnc2c(S(=O)(=O)N2CCN(C)CC2)c1C	/	/	-6	0	0	1
Cc1ccc2[nH]cc(/C=C/c3cc[n+](C)cc3)c2c1	/	/	/	/	45	/
COc1cc(-c2nnc(SCc3cc(=O)oc4cc(O)c(O)cc34)o2)cc(OC)c1OC	1	0	0	-2	-1	-2
CCOC(=O)c1ccc(/C=C2/C=C(c3ccccc3)N(c3ccc(Cl)c(C(=O)O)c3)C2=O)cc1	2	3	-5	11	96*	14
Cn1cc(/C=C2\SC(=S)N(NC(=O)c3ccccc3Cl)C2=O)c2ccccc21	1	3	-3	10	70*	13
COC(=O)c1cc(NC(=O)c2ccccc2)c(=O)oc1/C=C/Nc1ccc(Oc2ccccc2)cc1	2	4	/	/	138*	/
COc1cc(/C=C/C(=O)OCC(=O)Nc2ccc(S(N)(=O)=O)cc2)ccc1O	1	0	-1	0	-2	0
CCOC(=O)/C(=N\Nc1ccc(C(C)=O)cc1)c1csc(Nc2ccccc2)n1	1	0	-10	1	74*	0
Cc1ccc(S(=O)(=O)C(C#N)c2nc3ccccc3nc2N2CCCC2)cc1 (configuration not stated)	2	3	-3	1	56*	0
CC(OC(=O)c1c2c(nc3ccccc13)/C(=C\c1ccc3c(c1)OCO3)CCC2)C(=O)Nc1ccc(S(N)(=O)=O)cc1 (configuration not stated)	22*	28*	/	/	314*	/
O=C1c2cccc3c(N4CCCCC4)ccc(c23)C(=O)N1c1ccccn1	6	7	-30	40*	16	42*
O=C(NNC(=S)NC(=O)c1ccccc1[N+](=O)[O-])c1ccc(Cl)cc1Cl	0	0	3	0	-2	0
CC(NC(=O)Nc1ccc([N+](=O)[O-])cc1)C(c1cccs1)N1CCCC1 (configuration not stated)	1	0	-16	55*	2	33*
CCN(CC)c1ccc(C=Nc2ccc(N(C)C)cc2)c(O)c1	0	0	-8	-1	51*	-2
COc1ccc(Cl)cc1C(=O)NNC(=S)NC(=O)c1ccc(F)c(F)c1	/	/	-19	9	142*	9
CN(C)Cc1c(O)ccc2ccccc12	1	-2	-2	0	0	2
COc1cc(/C=C(/C#N)C(=O)NC(C)c2ccccc2)cc(OC)c1O (configuration not stated)	/	/	-5	7	35	9
CC1CC(C)CN(C2CCCCC2NS(=O)(=O)c2ccc(Cl)cc2)C1 (configuration not stated)	/	/	2	-1	55*	-3
CCN(CC)c1ccc2cc(-c3nc(-c4cc5ccccc5oc4=O)cs3)c(=O)oc2c1	/	/	/	/	195*	/
CCN(CC)c1ccc2cc(C(=O)NNC(=O)c3ccc(S(=O)(=O)N4CCCCC4)cc3)c(=O)oc2c1	0	0	-6	0	266*	0
Oc1cccc(C=NN=C2c3ccccc3-c3ccccc32)c1	/	/	/	/	1	/
CC1(C)CC(=O)C2=C(C1)Nc1ccccc1NC2	0	1	-4	3	55*	4
CC(C)(C)OC(=O)C[C@H]1C/C=C\C[C@@H](CC(=O)N(CCO)Cc2ccccc2)C(=O)NC[C@@H](c2ccccc2)OC1=O	/	/	-2	0	1	-2
SMILES	TRPML3 ag	zfTRPN1 agonist	OXTR potentiator	V1R ag counter	CRFBP-R2 agonist	OXTR ag
COc1ccccc1C(=O)NC(=S)NNC(=O)c1sc2ccccc2c1Cl	1	3	-10	25*	251*	46*
COc1ccc(N2CCN(C3CCCCC3NS(=O)(=O)c3ccc(Cl)cc3)CC2)cc1 (configuration not stated)	/	/	-10	-1	70*	-1
NC(=S)c1csc(CCNC(=O)c2ccccc2)n1	/	/	/	/	0	/
O=C(CN1C(=O)C2C3CC(C(Br)C3Br)C2C1=O)N1CCN(Cc2ccccc2)CC1 (configuration not stated)	8	27*	-17	1	24	15
CC(C)NC(=O)NC(=O)COc1c(F)c(F)cc(F)c1F	17*	0	-10	-1	0	-1
Cc1ccc2nc3n(c(=O)c2c1)-c1ncccc1C(=O)NC3Cc1ccc(O)cc1 (configuration not stated)	/	/	/	/	-2	/
COc1ccccc1C(=O)NCC(=O)NCC1(N2CCCCC2)CCCCC1	/	/	0	0	-1	-1
O=C(NCc1cccc(F)c1)c1cccc2c1C(=O)c1ccc(N3CCCC3)cc1S2(=O)=O	/	/	-7	26*	91*	20*
COc1cc(/C=C2\S/C(=N/S(=O)(=O)c3ccc(C)cc3)NC2=O)c([N+](=O)[O-])cc1OC	0	1	1	-1	1	-1
O=C1/C(=C\c2c(NCCOCCO)nc3ccccn3c2=O)SC(=S)N1Cc1ccco1	/	/	-27	56*	102*	40*
COc1ccc(C(=O)COC(=O)c2cc(C)no2)c(OC)c1	/	/	-3	0	0	-1
CC(=O)c1c(C)c2c(n1CCN(C)C)CCCC2	1	2	-18	1	62*	0
Cc1c(-c2ccc(O)cc2)nc2nc(-c3ccccc3)c(-c3ccccc3)nn12	-1	0	-13	280*	/	144*
COc1ccc(C(=O)NNC(=S)NC(=O)c2cccs2)cc1	/	/	-15	9	43	13
CCN(CC)c1ccc2cc(C#N)c(=O)oc2c1	1	1	-5	1	102*	0
COc1ccc(/C=C/c2cccc[n+]2C)c(O)c1	/	/	-10	0	-1	1
COc1ccc(C(=O)NNC(=S)NC(=O)c2ccc(F)cc2)cc1Br	/	/	-24	76*	77*	68*
C#CC[N+](C)(C)CCCCCCCCCC	0	0	1	1	8	0
Cc1occc1C(=O)NNC(=O)COc1ccc(Br)cc1Br	0	-1	-3	-1	-2	-1
COc1ccc(OC)c(/C=C/C(=O)c2ccc3c(c2)OCCO3)c1	/	/	-2	0	-1	-2
c1ccc(CCn2nnnc2CN2CCCc3ccccc32)cc1	0	-1	-5	0	68*	-1
CCOc1ccccc1N(C)S(=O)(=O)c1ccc2c(c1)CC(C)N2C(=O)C1CC1 (configuration not stated)	/	/	-14	7	1	5
